Assay results collected from several papers.
Each line is one published result; the experiments were not run side by side.
TEK: Angiopoietin-1 receptor (TEK, Homo sapiens, UniProt Q02763)
TEK Y897S: Angiopoietin-1 receptor (TEK, Homo sapiens, UniProt Q02763, Y897S)

Compound	target	test	setting	measurement	result
CCOCCn1cc(C(=O)Nc2ccc(-n3nc(-c4cccnc4)cc3C(F)(F)F)cn2)ccc1=O	TEK	cell-free assay, competition with immobilised ligand	1 µM	remaining binding	87%
CNCc1ccc(-c2cc(-c3nc(-c4ccc(S(=O)(=O)C(C)C)cc4)cnc3N)on2)cc1	TEK	enzyme activity, inhibitor	0.4 µM	inhibition	0%
O=C(Nc1cnn(-c2csc(C(=O)NC3COC3)c2)c1)Nc1c(F)cccc1Cl	TEK	enzyme activity, inhibitor	5 µM	remaining activity	105%
CCCOc1ccc(OC)c(F)c1C(=O)c1ccc(C(=O)N[C@@H]2CNC[C@H]2NC(=O)c2ccc3[nH]ncc3c2)cc1	Angiopoietin-1 receptor (TEK, Homo sapiens, UniProt Q02763, R849W)	enzyme activity, inhibitor	10 µM	remaining activity	46%
Cc1noc([C@H]2C[C@@H](c3ccc(C(F)(F)F)cc3)CN(C(=O)N3CCS(=O)(=O)C3)C2)n1	TEK	cell-free assay, competition with immobilised ligand	1 µM	remaining binding	100%
Cc1ccc(NC(=O)c2ccc(C)c(C(F)(F)F)c2)cc1C#Cc1nn(C2CCC(O)CC2)c2ncnc(N)c12 (stereo not drawn)	TEK Y897S	enzyme activity, inhibitor	10 µM	remaining activity	0%
C[C@H](c1ccc(F)cc1)N(Cc1cccc(C(=O)O)c1)C(=O)c1cnc2ccccc2c1	TEK	cell-free assay, competition with immobilised ligand	1 µM	remaining binding	98%
O=C1Nc2ccc(Cl)cc2C1=Cc1cc(Cl)c(O)c(Cl)c1	TEK	cell-free assay	0.5 µM	remaining signal	93%
CCOc1cc(-c2nncn2C)ccc1Nc1ncc2cc(C)nc(NCC(C)(C)C)c2n1	TEK	enzyme activity, inhibitor, FRET	1 µM	inhibition	< 15%
COc1cc(/C=C/C(=O)CC(=O)/C=C/c2ccc(O)c(OC)c2)ccc1O	TEK	enzyme activity, inhibitor	1 µM	activity vs control	112%
Cc1ccc(C(=O)NCc2ccsc2)cc1C#Cc1cn(C(C)C)c2ncnc(N)c12	TEK	enzyme activity, inhibitor	1 µM	activity vs control	6%
Cc1[nH]c(/C=C2\C(=O)Nc3ccc(F)cc32)c(C)c1C(=O)N[C@H]1CCN(C(=O)N(C)C)C1	TEK	enzyme activity, inhibitor	0.1 µM	remaining activity	94%
N#CCCc1ccc2c(c1)-c1[nH]c3ccc([N+](=O)[O-])cc3c1CC(=O)N2	TEK	cell-free assay	0.5 µM	remaining signal	97.6%
Cc1c[nH]c2nccc(Oc3c(F)cc(Nc4cc(Cl)nc(N)n4)cc3F)c12	TEK	cell-free assay, competition with immobilised ligand	0.1 µM	remaining binding	95%
CCN(CC)CCNC(=O)c1c(C)[nH]c(/C=C2\C(=O)Nc3ccc(F)cc32)c1C	TEK	enzyme activity, inhibitor	0.3 µM	inhibition	-2%
Cc1ccc(NC(=O)c2ccc(CN3CCN(C)CC3)cc2)cc1Nc1nc(-c2cccnc2)cs1	TEK	cell-free assay	0.5 µM	remaining signal	97.2%
CCCS(=O)(=O)Nc1ccc(F)c(C(=O)c2c[nH]c3ncc(-c4ccc(Cl)cc4)cc23)c1F	TEK	enzyme activity, inhibitor	1 µM	inhibition	< 10%
CS(=O)(=O)Nc1cccc(-c2csc(NC(=O)CSc3nc4nccnc4c(=O)n3CCc3ccccc3)n2)c1	TEK	enzyme activity, inhibitor	10 µM	inhibition	3%
CN([C@@H]1CCc2c(CC(=O)O)c3cc(S(C)(=O)=O)ccc3n2C1)S(=O)(=O)c1ccc(F)cc1	TEK	cell-free assay, competition with immobilised ligand	1 µM	remaining binding	88%
CC/C(=N\NC(=O)NCc1cccc(O)c1)c1ccc(O)c(C)c1O	TEK	enzyme activity, inhibitor	0.1 µM	inhibition	-0.2%
CCCCN(CCCC)C(=O)CN1C[C@@H](c2cc(OC)c3c(c2)OCO3)[C@H](C(=O)O)[C@H]1CC(C)(C)CCC	TEK	cell-free assay, competition with immobilised ligand	1 µM	remaining binding	100%
COc1cc(Cl)c(C(=O)N[C@@H](CN[C@H]2CC[C@@H](N)CC2)Cc2ccc(C#N)cc2)cc1-c1ccc(CN[C@H](C)c2ccc(C)cc2)o1	TEK	enzyme activity, inhibitor	1 µM	remaining activity	79%
CC(C)(C)c1nc2c(s1)c1nc(N)ncc1c1ccc(NS(=O)(=O)c3c(F)cccc3F)c(F)c12	TEK	enzyme activity, inhibitor, radiometric	1 µM	remaining activity	79%
COc1cc2ncnc(Nc3ccc(Oc4ccccc4)c(C)c3C)c2cc1OC	TEK	enzyme activity, inhibitor	1 µM	inhibition	6%
COc1cc(Nc2cnc(C#N)c(O[C@H](C)CN(C)C)n2)ncc1-c1cnn(C)c1	TEK	enzyme activity, inhibitor, radiometric	10 µM	remaining activity	90%
Cc1cnc(NC2CCOCC2)nc1-n1cnc(C(=O)NC(CN)c2cc(F)cc(Cl)c2)c1 (stereo not drawn)	TEK	enzyme activity, inhibitor, radiometric	1 µM	remaining activity	105%
CC1=C(C#N)[C@@H](c2ccc3[nH]nc(C)c3c2)C(C#N)=C(c2ccc(Cl)cc2)N1	TEK	cell-free assay, competition with immobilised ligand	1 µM	remaining binding	74.5%
Cc1cc(NC(=O)c2cccc3cc(-c4cccc5[nH]nc(N)c45)ccc23)ccc1F	TEK Y897S	enzyme activity, inhibitor	0.1 µM	activity vs control	103%
CCc1ccccc1C(=O)Nc1n[nH]c2c(C)c(F)c(C3C(C#N)=C(C)N(C)C(C)=C3C#N)cc12	TEK	cell-free assay, competition with immobilised ligand	1 µM	remaining binding	91%
CNC(=O)c1cc2c(Oc3ccc(NC(=O)C4(C(=O)Nc5ccc(F)cc5)CC4)cc3)ccnc2cc1OC	TEK	enzyme activity, inhibitor, radiometric	1 µM	inhibition	99%
